A selection: hits, their analogues and other compounds. The true share with any hit is near 12%.
Arbovirus anti: blocks arbovirus infection | arbovirus infection cell-based antiviral screen | inhibition, % at 10 µM | 200,000 compounds, 0.37% hits | AID 1251; in the data active = inhibition above about 30%
Wee1 stabilizer: inhibitors of human Wee1 degradation. P30291. HeLa Luc-Wee1K328M stability, luciferase luminescence; 100% = proteasome inhibitor MG132 effect. reporter increase, % at 5 µM. 220,000 compounds, 1.2% hits. AID 1321;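 active = activation above the mean of all tested compounds plus 3 SD, set per screening run, cut at about 8.8% in these data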;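 note: cells exposed to compound for 20 h before luminescence read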
Lmaj promast: reduces viability of Leishmania major promastigotes | resazurin fluorescence viability | inhibition, % at 10 µM | 200,000 compounds, 9% hits;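 note: promastigotes grown with compound for 44 hours at 28 °C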
Rad51 HR inh: blocks human Rad51 in homologous recombination; hRad51 DNA strand exchange, fluorescence dequenching; inhibition, % at 10 µM; 200,000 compounds, 0.085% hits;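 active = inhibition above 40% at the single screening dose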
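Material: hRad51 filaments on single-stranded DNA; Reagent: Donor/quencher-labelled 47-bp dsDNA substrate; Compound: 10 µM final, single point; Schedule: 37 °C 15-min filament assembly, 30-min compound preincubation, 15-min exchange; Technique: FRET fluorescence, excitation 485 nm, emission 520 nm; Benchmarks: control wells and blank wells on each plate.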
CHOP inhibitor: blocks CHOP induction under ER stress | 220,000 compounds, 3.8% hits | CHO-K1 CHOP-promoter luciferase, tunicamycin-induced, 15-18 h | inhibition, % at 10 µM;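 active = compounds that reduced the stress-induced luciferase reporter signal by more than about 70% of percent inhibition, limit read from the data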
PKD1 kinase inh: inhibitors of human PKD1 kinase; Q15139; PKD1 kinase fluorescence polarization assay; inhibition, % (test concentration not listed); 200,000 compounds, 0.056% hits; AID 797
Of the large screens only hits and unclear results are named; the others gave an inactive call. Cut-off read from the data, not from the text of the source, unless noted: active = inhibition above about 50%; inactive = the rest.

COc1ccc(CC(=O)NC(C)C2COc3ccccc3O2)cc1OC (stereo unspecified)	none
CC(=O)C1=C(C)Nc2ncnn2C1c1ccccc1OCc1ccccc1 (stereo unspecified)	Lmaj promast 61
Cc1cccc(-n2c(O)c(C=NC3CCS(=O)(=O)C3)c3ccccc3c2=O)c1C (stereo unspecified)	none (no result: Arbovirus anti, Lmaj promast, PKD1 kinase inh)
CC[C@H](C)[C@H](NC(N)=O)C(=O)Nc1ccccc1F	none
O=C(Nc1ccc(Cl)cc1)N1CCC(CO)(Cc2ccccc2)CC1	none
CN(C)c1cccc(/C=C(\C#N)c2ccccc2)c1	Wee1 stabilizer 10.0 (no result: Arbovirus anti, Lmaj promast, PKD1 kinase inh)
CCn1nnnc1SCC(=O)Nc1nc2ccccc2s1	none
Cc1ccc(C)n1-n1cnc2sc(-c3ccccc3)cc2c1=O	CHOP inhibitor 79
CC(Oc1ccccc1)C(=O)NC1CCN(Cc2ccccc2)CC1 (stereo unspecified)	Lmaj promast 91
NC(=O)CSc1nnc(-c2cc(-c3ccc(Cl)cc3)nc3ccccc23)o1	none (no result: Rad51 HR inh)
CC1CCCN(CCOCCSc2ccccc2)C1 (stereo unspecified)	Lmaj promast 98
CCN(CC)CCN(C(=O)c1ccc2c(c1)CCCC2)c1nc2ccc(F)cc2s1	none
O=[N+]([O-])c1ccc2cn(-c3ccccc3)nc2c1	none
O=C(NC1CC1)C1CCN(C2CCN(C(=O)c3ccc4cccc(F)c4n3)CC2)CC1	none
CCc1ccc2[nH]c(=O)c(CN(Cc3ccccc3)Cc3nnnn3Cc3ccco3)cc2c1	CHOP inhibitor 73.4
COc1ccc(-n2cnnc2SCC(=O)Nc2ccc(N3CCOCC3)cc2)cc1	Lmaj promast 51.7
Cc1ccc(-c2cc(C(=O)NCc3cccnc3)no2)cc1	none
N#Cc1nc(-c2ccc(F)cc2)oc1NCc1cccc2c1OCO2	CHOP inhibitor 84.1
COc1ccc(-c2cc(C(=O)Nc3cccc(S(=O)(=O)NCc4ccco4)c3)c3ccccc3n2)cc1OC	Lmaj promast 71.9
CN(C)c1ccc(/C=c2/sc3n(c2=O)NC2(c4ccccc4)N(C)C(=O)N(C)C2(c2ccccc2)N=3)cc1 (stereo unspecified)	none (no result: Rad51 HR inh)
O=C(O)c1cc(NS(=O)(=O)c2ccc(N3CCCCC3)c([N+](=O)[O-])c2)cc(C(=O)O)c1	Lmaj promast 77
CCC(C)(C)NC(=O)CN(Cc1ccccc1Cl)C(=O)CCC(=O)Nc1cc(C)ccn1	none
Clc1cccc(Oc2ncc(CN3CCOCC3)s2)c1	Lmaj promast 62
COc1ccc2c(c1)CC/C(=C\Nc1ccc3c(c1)OCO3)C2=O	none
Cc1nn(-c2ccccc2)c(Cl)c1/C=N/Nc1nc2ccccc2n1C	Lmaj promast 52 (no result: Rad51 HR inh)
O=C(Cn1nnc(-c2cccs2)n1)Nc1ccccc1C(F)(F)F	none
CCOc1ccc(NC(=O)CN2C(=O)CSC2=O)cc1	none
O=C(O)c1ccc(-c2nc(-c3ccc(Cl)cc3Cl)cs2)cc1	none
CC12CCC(C(=O)NCCCN3CCOCC3)(C(Br)C1=O)C2(C)C (stereo unspecified)	none (no result: Arbovirus anti, Lmaj promast, PKD1 kinase inh)
COc1cc(CNCc2ccccc2)c(Br)cc1OC1CCCC1	none
Cn1c(=O)[nH]c(=O)c2c1nc(N1CCCCCC1)n2CCCSc1nc2ccccc2o1	CHOP inhibitor 95
COc1cccc(/C=N/NC(=O)c2c(-c3ccccc3)noc2C)c1O	Lmaj promast 95
CCCN(CCC)CC(O)Cn1cc(/C=C/C(=O)c2cccs2)c2ccccc21 (stereo unspecified)	Lmaj promast 64
COc1ccc(O)c(/C=N/Nc2nc3ccccc3[nH]2)c1	Lmaj promast 88.4
Cc1ccc(CN2C(=O)c3ccccc3NC2c2ccccn2)cc1 (stereo unspecified)	Lmaj promast 63
COc1ccccc1N(CC(O)Cn1c(C)nc2ccccc21)S(=O)(=O)c1ccccc1 (stereo unspecified)	none
Cc1ccc(OCCC(=O)OCC(=O)Nc2ccc(Cl)cn2)cc1	CHOP inhibitor 74
COc1ccccc1OC(=O)CCN1c2ccccc2Sc2ccccc21	none
O=C(c1cc([N+](=O)[O-])cc([N+](=O)[O-])c1)N1CCCc2ccccc21	Lmaj promast 79
